According to ChEMBL document CHEMBL1140106, “Blocking estrogen signaling after the hormone: pyrimidine-core inhibitors of estrogen receptor-coactivator binding” (J Med Chem, 2008):

Experiments:
[1] = molecular target: T1, Estrogen receptor (Homo sapiens, UniProt P03372); assay: Binding affinity to ERalpha assessed as inhibition of fluorescein-labeled nuclear receptor domain of steroid receptor coactivator 3 by TR-FRET assay
T1 sequence (P03372 whole entry): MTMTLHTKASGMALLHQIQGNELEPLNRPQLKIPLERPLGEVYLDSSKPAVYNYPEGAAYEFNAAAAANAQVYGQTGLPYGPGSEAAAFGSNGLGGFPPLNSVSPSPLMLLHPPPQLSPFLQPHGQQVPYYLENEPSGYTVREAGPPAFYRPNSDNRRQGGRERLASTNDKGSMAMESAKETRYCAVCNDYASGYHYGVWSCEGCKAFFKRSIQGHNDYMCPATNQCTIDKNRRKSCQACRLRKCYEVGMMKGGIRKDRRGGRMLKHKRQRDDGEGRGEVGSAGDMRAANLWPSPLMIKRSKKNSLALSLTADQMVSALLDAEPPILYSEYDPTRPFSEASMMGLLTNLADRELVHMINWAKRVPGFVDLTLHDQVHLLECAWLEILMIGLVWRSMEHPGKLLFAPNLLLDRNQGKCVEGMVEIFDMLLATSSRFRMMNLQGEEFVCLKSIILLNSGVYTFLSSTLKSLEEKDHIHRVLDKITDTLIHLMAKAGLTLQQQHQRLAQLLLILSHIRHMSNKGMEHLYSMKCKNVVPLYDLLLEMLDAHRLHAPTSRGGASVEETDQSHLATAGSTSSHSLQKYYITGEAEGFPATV
Method in brief: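 Fluorescein-SRC-3-NRD (50 nM) was then added for 1 h at room temperature in the dark. Buffer: 20 mM Tris pH 7.5, 0.01% NP40, 50 mM NaCl. SRC-1 Box II peptide served as positive control.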

[2] = molecular target: T1, Estrogen receptor; assay: Antagonist activity at ERalpha in human HEC1 cells assessed as inhibition of estrogen-induced transcriptional activity after 24 hrs by reporter gene assay; assay type: functional, cell-based, HEC-1
Method in brief: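 HEC-1 cells, which lack endogenous ER, were lipofectin-transfected with full-length ERα vector, 2ERE-luciferase reporter and pCMV β-gal as internal control. After 6 h the medium was changed to 5% charcoal-dextran-treated calf serum with ligands.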

[3] = molecular target: T2, Estrogen receptor beta (Homo sapiens, UniProt Q92731); assay: Binding affinity to ERbeta assessed as inhibition of fluorescein-labeled nuclear receptor domain of steroid receptor coactivator 3 by TR-FRET assay
[4] = molecular target: T1, Estrogen receptor; assay: Binding affinity to ERalpha assessed as inhibition of steroid receptor coactivator 2 interaction by fluorescence polarization assay
[5] = Cytotoxicity against human HEC1 cells assessed as decrease in viable cell count at 20 uM; assay type: cell-based; conditions: hec-1, 20 µM
[6] = molecular target: T2, Estrogen receptor beta; assay: Antagonist activity at ERbeta in human HEC1 cells assessed as inhibition of estrogen-induced transcriptional activity after 24 hrs by reporter gene assay; assay type: functional, cell-based, HEC-1
[7] = molecular target: T1, Estrogen receptor; assay: Binding affinity to ERalpha assessed as inhibition of steroid receptor coactivator interaction in african green monkey COS7 cells by mammalian 2 hybrid assay; assay type: cell-based, COS-7

T2 sequence (Q92731 whole entry, the tested form may be a part): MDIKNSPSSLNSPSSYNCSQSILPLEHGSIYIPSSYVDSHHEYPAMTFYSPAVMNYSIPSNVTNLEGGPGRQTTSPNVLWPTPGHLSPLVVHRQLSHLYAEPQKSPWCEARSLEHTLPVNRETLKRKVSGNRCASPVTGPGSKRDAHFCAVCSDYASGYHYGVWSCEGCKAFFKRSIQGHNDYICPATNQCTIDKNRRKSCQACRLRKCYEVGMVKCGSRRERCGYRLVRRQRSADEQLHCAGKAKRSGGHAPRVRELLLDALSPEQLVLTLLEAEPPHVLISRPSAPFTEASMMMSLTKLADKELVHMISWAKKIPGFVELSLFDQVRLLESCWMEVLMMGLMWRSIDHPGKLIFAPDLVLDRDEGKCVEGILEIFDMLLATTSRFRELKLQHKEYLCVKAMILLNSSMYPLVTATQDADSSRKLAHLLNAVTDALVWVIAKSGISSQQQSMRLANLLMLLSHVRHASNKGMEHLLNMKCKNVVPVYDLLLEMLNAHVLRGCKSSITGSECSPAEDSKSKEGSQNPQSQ

Row | Ki [1] [µM] | IC50 [2] [µM] | Ki [3] [µM] | Ki [4] [µM] | IC50 [6] [µM] | Compound | Activity [5] | IC50 [7] [µM]
1 | > 1000 | > 1000 | > 1000 | 49 | – | c1ccc(CCc2cc(NCc3ccccc3)nc(NCc3ccccc3)n2)cc1 | – | –
2 | > 1000 | 6.9 | > 1000 | – | – | CC(C)CCc1cc(NCC(C)C)nc(OCC(C)C)n1 | Active | –
3 | > 1000 | > 1000 | > 1000 | – | – | CC(C)CNc1nc(/C=C/c2ccccc2)cc(/C=C/c2ccccc2)n1 | – | –
4 | > 1000 | 12 | > 1000 | – | – | CC(C)CNc1cc(/C=C/c2ccccc2)nc(NCc2ccccc2)n1 | Active | –
5 | > 1000 | > 1000 | > 1000 | – | – | c1ccc(COc2cc(OCc3ccccc3)nc(OCc3ccccc3)n2)cc1 | – | –
6 | > 1000 | > 1000 | > 1000 | – | – | CC(C)CNc1nc(/C=C/c2ccccc2)cc(N(C)CC(C)C)n1 | – | –
7 | 4.1 | 8.3 | > 1000 | – | – | CC(C)CCc1cc(NCc2ccccc2)nc(NCc2ccccc2)n1 | – | –
8 | 5.8 | 2.1 | > 1000 | – | > 1000 | CC(C)CNc1cc(CCc2ccccc2)nc(NCC(C)C)n1 | Active | –
9 | 2.5 | 2.1 | > 1000 | – | – | CC(C)CNc1cc(CCc2cccc3ccccc23)nc(NCC(C)C)n1 | – | –
10 | > 1000 | > 1000 | > 1000 | – | – | c1ccc(CSc2cc(SCc3ccccc3)nc(SCc3ccccc3)n2)cc1 | – | –
11 | > 1000 | > 1000 | > 1000 | – | – | CC(C)CCc1cc(NCc2cccc3ccccc23)nc(NCc2ccccc2)n1 | – | –
12 | > 1000 | > 1000 | > 1000 | – | – | CC(C)CNc1cc(CCc2ccccc2)nc(NCc2cccc3ccccc23)n1 | – | –
13 | > 1000 | > 1000 | > 1000 | – | – | c1ccc2c(CCc3cc(NCc4cccc5ccccc45)nc(NCc4cccc5ccccc45)n3)cccc2c1 | – | –
14 | > 1000 | > 1000 | > 1000 | – | – | c1ccc(CCc2cc(NCc3cccc4ccccc34)nc(NCc3cccc4ccccc34)n2)cc1 | – | –
15 | – | – | 299 | – | – | CC(C)CNc1cc(NCC(C)C)nc(NCC(C)C)n1 | Active | –
16 | > 1000 | > 1000 | > 1000 | – | – | CC(C)CNc1nc(CCc2ccccc2)cc(CCc2ccccc2)n1 | – | –
17 | 7.9 | 1.8 | > 1000 | – | – | CC(C)CCc1cc(NCC(C)C)nc(NCc2ccccc2)n1 | Active | –

Row | Ki [1] [µM] | IC50 [2] [µM] | Ki [3] [µM] | Ki [4] [µM] | IC50 [6] [µM] | Compound | Activity [5] | IC50 [7] [µM]
18 | > 1000 | > 1000 | > 1000 | – | – | CC(C)CNc1cc(/C=C/c2ccccc2)nc(NCc2cccc3ccccc23)n1 | – | –
19 | > 1000 | > 1000 | > 1000 | – | – | CC(C)COc1cc(/C=C/c2ccccc2)nc(OCC(C)C)n1 | – | –
20 | 16 | 9.8 | > 1000 | – | – | CC(C)CNc1nc(/C=C/c2ccccc2)cc(NCc2ccccc2)n1 | – | –
21 | > 1000 | > 1000 | > 1000 | – | – | CC(C)CCc1nc(NCc2cccc3ccccc23)cc(NCC(C)C)n1 | – | –
22 | > 1000 | > 1000 | > 1000 | – | – | c1ccc(CCc2cc(OCc3ccccc3)nc(OCc3ccccc3)n2)cc1 | – | –
23 | > 1000 | > 1000 | > 1000 | – | – | CC(C)CCc1cc(NCc2cccc3ccccc23)nc(NCc2cccc3ccccc23)n1 | – | –
24 | – | 9.5 | > 1000 | – | > 1000 | CC(C)CNc1cc(NCc2ccccc2)nc(NCC(C)C)n1 | – | –
25 | 7.2 | 9.7 | > 1000 | – | – | CC(C)CCc1cc(NCC(C)C)nc(N(C)CC(C)C)n1 | – | –
26 | > 1000 | > 1000 | > 1000 | – | – | C(=C\c1cc(/C=C/c2ccccc2)nc(NCc2ccccc2)n1)/c1ccccc1 | – | –
27 | 1.7 | 1.9 | > 1000 | – | – | CC(C)CNc1nc(CCc2ccccc2)cc(NCc2ccccc2)n1 | – | –
28 | – | – | – | – | – | N=C(N)N/N=C/C1=C(Cl)c2ccccc2CC1 | – | 5.5
29 | > 1000 | > 1000 | > 1000 | – | – | CC(C)COc1cc(CCc2ccccc2)nc(OCC(C)C)n1 | – | –
30 | > 1000 | > 1000 | > 1000 | – | – | CC(C)CCc1cc(CCC(C)C)nc(NCc2ccccc2)n1 | – | –
31 | > 1000 | > 1000 | > 1000 | – | – | c1ccc(CCc2cc(NCc3cccc4ccccc34)nc(NCc3ccccc3)n2)cc1 | – | –
32 | – | – | > 1000 | – | > 1000 | CC(C)CCc1cc(NCC(C)C)nc(NCC(C)C)n1 | – | –
33 | > 1000 | > 1000 | > 1000 | – | – | CC(C)COc1cc(OCC(C)C)nc(OCC(C)C)n1 | – | –
